# From PubChem
# Hits are enriched below; roughly 9.5% of the tested compounds scored in any of these assays.
# Htt clearance: clearance of mutant huntingtin inclusions, primary screen, imaging, HeLa Exon1htt(103Q)mCFP, confocal imaging | 47,000 tested, 0.42% active | aggregate imaging; zero = plate's median compound well | inhibition, % at 1.5 µM | AID 853, 2007;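 active = inhibition of aggregate fluorescence above about 70%, also judged a hit by eye on the cell image, limit read from the data, passing the limit was not always enough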;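 also: cells exposed to compound for three days before fixation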
# HEK293 NFkB inh: inhibitors of PMA/ionomycin-induced NF-kB reporter, primary screen, antigen receptor NF-kB inhibitor project, cell-based, HEK-293 luciferase reporter, luminescence; 62,000 tested, 0.21% active; HEK-293 NF-kB luciferase reporter; AID 465, 2006; inhibition, % at 3 µM;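 active = inhibition above the mean of all tested compounds plus 3 SD, cut at about 40% in these data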
#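 Material: HEK-293 cells with stable firefly luciferase reporter driven by four HIV NF-kB elements / Also added: PMA plus ionomycin mix as NF-kB-activating stimulus / Compound dosing: 3 µM once, 0.30% DMSO / Times: 1 h pretreatment, 16 h stimulation, 37 °C / Signal: luminescence / Evaluation: per-plate % inhibition versus controls / Benchmarks: DMSO and 10 µM reference inhibitor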
# D1 allo mod: D1 CRE-luciferase signal change, two-sided – cell-based, HEK293 D1, dopamine EC30, D1 allosteric modulator project, primary screen; B-score at 10 µM; D(1A) dopamine receptor (Homo sapiens), P21728; 58,000 tested, 5.9% active; AID 641, 2007; dopamine EC30 potentiation; actives deviate in either direction;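 active = luminescence count or its row- and column-corrected plate score outside the 99.7% band of the plate's sample wells, on either side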
# Target sequence (P21728 whole entry, looked up): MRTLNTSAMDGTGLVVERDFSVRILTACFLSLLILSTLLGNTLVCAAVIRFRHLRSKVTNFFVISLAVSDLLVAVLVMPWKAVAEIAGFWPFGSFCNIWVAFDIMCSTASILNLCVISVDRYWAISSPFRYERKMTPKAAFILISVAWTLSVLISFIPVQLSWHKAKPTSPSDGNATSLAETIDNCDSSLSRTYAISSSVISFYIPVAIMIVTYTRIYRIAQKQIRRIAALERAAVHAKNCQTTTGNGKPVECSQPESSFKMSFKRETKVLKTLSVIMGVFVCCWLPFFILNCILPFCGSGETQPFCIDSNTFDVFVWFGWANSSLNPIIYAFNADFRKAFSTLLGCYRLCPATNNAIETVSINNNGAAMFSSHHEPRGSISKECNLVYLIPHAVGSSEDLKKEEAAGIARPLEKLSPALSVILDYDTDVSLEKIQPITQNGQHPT
# M1 antagonist: antagonists of rat M1 muscarinic receptor. Muscarinic acetylcholine receptor M1 (Rattus norvegicus), P08482. CHO-M1 cells, Fluo-4 calcium, ACh EC80 antagonist mode; active compounds read low. B-score at 10 µM. 64,000 tested, 3.4% active;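 active = calcium fluorescence response, raw or row-and-column corrected B-score, differing from the plate sample mean either way at a set confidence level, mostly lower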
# M1 agonist: M1 muscarinic receptor agonists, primary screen, CHO-M1 cells, Fluo-4 calcium, agonist mode; Muscarinic acetylcholine receptor M1; Fluo-4 calcium fluorescence; active compounds read high; B-score at 10 µM; 64,000 tested, 3% active;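 active = fluorescence rise, raw or as B-score row- and column-corrected plate score, outside the 99.7% band of its plate's samples, either direction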
# Jurkat tox 60K: cytotoxicity toward Jurkat T cells, primary screen, cytotoxicity control, cell-based, Jurkat E6.1, 60K MLSMR library | Jurkat E6.1 viability, ATP luminescence, 48 h | inhibition, % at 4 µM | 56,000 tested, 1.2% active;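 active = inhibition above the mean inhibition of all tested compounds plus 3 SD, cut at about 28% in these data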
# D1 PAM confirm: D1 receptor positive allosteric modulators, retest, confirmation, cell-based, HEK293 D1, CRE-luciferase, duplicate | shares compounds with D1 allo mod | dopamine EC30 potentiation; active compounds read high | luminescence at 10 µM | 2,200 tested, 88% active | AID 642, 2007;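 active = luminescence in either of two replicates above the same-plate mean plus 3 SD of the low-dose dopamine control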
# D1 ag no DA: D1 receptor agonism without dopamine, confirmation, mechanism study for D1 allosteric modulator project, cell-based, HEK293 D1, CRE-luciferase, secondary assay 1. shares compounds with D1 allo mod. luminescence, no dopamine; active compounds read high. luminescence at 10 µM. 1,900 tested, 0.8% active; in the data active = luminescence above about 3900
# Isoprot counter: alters isoproterenol CRE-luciferase response in HEK293 cells. shares compounds with D1 allo mod. HEK293 D1 CRE-luciferase, isoproterenol EC30 counter-screen; active compounds read high. luminescence at 10 µM. 2,200 tested, 63% active;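 active = luminescence in either replicate above plate mean of wells with a partly effective reference agonist dose plus 3 SD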;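 also: isoproterenol raises cAMP through native beta-adrenoceptor Gs so signal bypasses D1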
# A number is an active result; i = inactive; nt = not tested or not shown.
SMILES,Htt clearance,HEK293 NFkB inh,D1 allo mod,M1 antagonist,M1 agonist,Jurkat tox 60K,D1 PAM confirm,D1 ag no DA,Isoprot counter
COc1ccc(N/C=C2/CCCCC2=O)cc1,i,i,2.8,i,i,i,i,i,i
O=C(NCc1cccs1)c1ccccc1C(=O)NCc1cccs1,i,i,i,i,i,i,nt,nt,nt
CCOC(=O)C1(C)NC(c2ccc(OC)cc2OC)C2C(=O)N(c3cccc(OC)c3)C(=O)C21 (stereo unspecified),i,i,i,i,i,i,nt,nt,nt
Clc1ccc(-n2ncc3c(NCCCn4ccnc4)ncnc32)cc1,nt,nt,i,i,i,nt,nt,nt,nt
O=c1[nH]c2c(s1)C(c1ccco1)C1C3CCC(C3)C1S2 (stereo unspecified),nt,i,26,i,i,nt,19088,i,3752
COc1ccc(OC)c2c1sc(=NC(=O)c1ccco1)n2C,nt,i,3.2,i,i,i,13568,i,3444
COc1ccc(/C=C2\SC(=S)N(NC(=O)c3csc4c3CCCC4)C2=O)cc1,i,nt,nt,nt,nt,nt,nt,nt,nt
Cc1c(NC(=O)CSc2nnc3sc4ccccc4n23)c(=O)n(-c2ccccc2)n1C,i,i,i,i,i,i,nt,nt,nt
O=C(OCCN1C(=O)c2ccccc2C1=O)c1cc(S(=O)(=O)N2CCOCC2)ccc1F,nt,i,12,i,i,i,9428,i,5568
CCSc1nnc([C@H](C)NC(=O)OC(C)(C)C)o1,i,i,i,i,i,i,nt,nt,nt
CCCCNC(=O)C1CCCN1C(=O)Nc1cccc(OC)c1 (stereo unspecified),i,i,30,i,i,i,i,i,i
CCOC(=O)c1nn(-c2ccc(C)c(C)c2)c(=O)c2c(N)scc12,i,nt,nt,nt,nt,nt,nt,nt,nt
CCCC(=O)c1cc(F)c(N2CCN(S(=O)(=O)c3ccccc3)CC2)cc1C,nt,nt,i,i,i,nt,nt,nt,nt
CCOc1cc(C(=O)NCc2ccncc2)cc(OCC)c1OCC,i,i,i,i,i,i,nt,nt,nt
Cc1ccc(Nc2nc3c(c(=O)[nH]2)CCCC3)cc1,i,nt,nt,nt,nt,nt,nt,nt,nt
O=C(CN1CCN(c2ccccn2)CC1)Nc1ccc(Cl)c(C(F)(F)F)c1,i,i,5.5,i,i,i,i,i,i
COc1cc(NC2c3ccccc3C(=O)N2Cc2ccc3c(c2)OCO3)cc(OC)c1OC (stereo unspecified),i,nt,nt,nt,nt,nt,nt,nt,nt
CCCn1c(=O)c(C(=O)Nc2ccccc2C(=O)OCC)c(O)c2ccccc21,nt,i,i,i,i,i,nt,nt,nt
O=C(CCN1C(=O)c2ccccc2C1=O)Nc1ccc(S(=O)(=O)N2CCOCC2)cc1,i,i,i,i,i,i,nt,nt,nt
CCOc1ccc(N/C(SC)=C(/C#N)C(N)=O)cc1,nt,i,5,i,i,nt,6796,i,i
C/C=C/Cn1c(N(C)Cc2ccccc2)nc2c1c(=O)[nH]c(=O)n2C,nt,i,7.3,i,i,i,21832,i,10060
COCc1cc(C)nc2sc(C(=O)N3CCN(c4ccccc4)CC3)c(N)c12,nt,i,4.6,i,i,i,8080,i,i
COc1cc(-c2nnc3sc(-c4ccccn4)nn23)cc(OC)c1OC,nt,i,i,i,i,i,nt,nt,nt
Cc1nc2ccc(CCO)cc2s1,nt,i,6.4,i,i,i,7448,i,i
CCOC(=O)c1ccccc1NC(=O)c1ccccc1SC,nt,i,i,i,i,i,nt,nt,nt
SMILES,Htt clearance,HEK293 NFkB inh,D1 allo mod,M1 antagonist,M1 agonist,Jurkat tox 60K,D1 PAM confirm,D1 ag no DA,Isoprot counter
Cn1c(=O)[nH]c(=O)c2c1nc(Sc1ncccn1)n2CCCc1ccccc1,i,i,9.6,i,i,nt,18924,i,5548
Cc1cc(O)c(C=Nc2cccc(Cl)c2)c(=O)o1,nt,i,3.8,i,i,i,8536,i,i
Cc1nn(Cc2ccccc2)c(C)c1NC(=O)CSc1nc2sc3c(c2c(=O)n1C)CCC3,i,i,i,i,i,i,nt,nt,nt
c1coc(CNc2ncnc3sc4c(c23)CCCCC4)c1,nt,i,11,i,i,i,11680,i,3388
Cc1cc(C)n2nc(SCC(=O)c3ccc[nH]3)nc2n1,i,i,i,i,i,i,nt,nt,nt
COc1ccc(OC)c(N/C=C2/CCCCC2=O)c1,nt,i,i,i,i,i,nt,nt,nt
CCOc1cc(S(=O)(=O)N(CC)CC)ccc1Br,i,i,12,i,i,i,11820,i,3484
CCOC(=O)c1nn(-c2ccc(OC)cc2)c(=O)c2c(N)scc12,i,i,5.1,i,i,i,6660,i,i
CCn1cc(C(=O)NCCc2ccccc2)c(=O)c2cc(F)c(N3CCN(C)CC3)cc21,nt,nt,nt,i,i,nt,nt,nt,nt
CCOC(=O)C1=C(O)/C(=C\c2ccc(CNC(=O)C(=O)Nc3ccc(C)c(C)c3)o2)N=C1C,i,nt,nt,nt,nt,nt,nt,nt,nt
CCCCN(c1ccccc1)c1ncnc2nc[nH]c12,nt,i,12,i,i,i,11140,i,3376
Cn1c(=O)[nH]c(=O)c2c1nc(Sc1ccccc1)n2CCc1ccccc1,i,i,9.2,i,i,i,20140,i,6588
COCCOC(=O)c1[nH]c2c(c1C)C(=O)CC(c1ccc(N(C)C)cc1)C2 (stereo unspecified),i,i,i,i,i,i,nt,nt,nt
CCOc1cc(S(=O)(=O)N(Cc2ccccc2)Cc2ccccc2)c(OCC)cc1-n1cnnn1,i,nt,nt,nt,nt,nt,nt,nt,nt
Cc1ccc(C2NC(=O)NC3=C2CCc2ccccc23)cc1 (stereo unspecified),nt,i,i,i,i,i,nt,nt,nt
COc1ccc(-c2nc(CCNC(=O)c3ccco3)cs2)cc1OC,nt,i,24,i,i,i,24816,i,6984
COc1ccc(-n2c(SCc3ccc(C#N)cc3)nnc2-c2ccccn2)cc1,i,i,i,i,i,i,nt,nt,nt
CCCC(=O)c1ccc(N2CCN(S(=O)(=O)c3ccccc3)CC2)c(F)c1,nt,i,4.8,i,i,i,i,i,i
COc1ccccc1-c1nnc(SCC(=O)Nc2nc(-c3ccccc3)cs2)n1C,nt,i,2.9,i,i,i,i,i,i
Nc1nc(SCC(=O)C23CC4CC(CC(C4)C2)C3)n[nH]1,nt,i,5.3,i,i,i,8548,nt,i
CCCOc1ccc(C(=O)N2CCCC2)cc1OC,i,i,i,i,i,i,nt,nt,nt
Cn1c(SCC(=O)Nc2ccc(N3CCOCC3)c(Cl)c2)nnc1-c1ccccc1,i,i,i,i,i,i,nt,nt,nt
